High-throughput results as filed in PubChem.
FLuc inh counter – counter-screen for luciferase assay inhibitors: firefly luciferase inhibition | ATPLite firefly luciferase biochemical luminescence, 10 min | hit rate 1.5% among 200,000 | inhibition, % at 10 µM | P08659;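 active = inhibition above about 50% when tested at 10 µM, limit read from the data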
Target sequence (P08659 whole entry, looked up): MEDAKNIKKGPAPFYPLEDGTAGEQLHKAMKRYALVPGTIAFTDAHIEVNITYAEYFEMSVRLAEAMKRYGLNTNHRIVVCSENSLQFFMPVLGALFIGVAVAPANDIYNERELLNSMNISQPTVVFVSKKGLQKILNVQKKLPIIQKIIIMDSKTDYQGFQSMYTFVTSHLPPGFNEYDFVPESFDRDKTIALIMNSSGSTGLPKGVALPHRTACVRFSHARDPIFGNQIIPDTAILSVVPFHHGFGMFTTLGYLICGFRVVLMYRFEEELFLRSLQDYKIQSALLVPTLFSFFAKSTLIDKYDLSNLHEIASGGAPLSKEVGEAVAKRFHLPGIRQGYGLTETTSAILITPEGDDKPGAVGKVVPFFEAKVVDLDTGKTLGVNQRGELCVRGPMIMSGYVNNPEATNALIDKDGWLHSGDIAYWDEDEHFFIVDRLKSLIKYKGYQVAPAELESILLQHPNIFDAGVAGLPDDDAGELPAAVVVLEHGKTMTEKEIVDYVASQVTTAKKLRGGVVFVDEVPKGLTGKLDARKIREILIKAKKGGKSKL
FLuc act counter – affects firefly luciferase, flagging false hits in luciferase stimulation screens. P08659. ATPlite luciferase biochemical, luminescence, 10 min; 0 = ATP-free wells, 1 = DMSO control. activation factor at 10 µM. 200,000 tested, under 10 active. AID 1027;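 active = luciferase activation factor, scaled between plate controls, of at least 2 with compound at 10 µM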
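Material: Luciferase/luciferin reagent mix; Doses: test compounds dosed from 2 mM stocks in 100% DMSO; Schedule: 10 min incubation after luciferase reagent addition, room temperature; Measured by: luminescence from luciferase reaction; Read-out: luminescence gain marking luciferase activators.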
TRAIL sens C8 – sensitizes caspase-8 expressing cells to TRAIL; NB7+C8 cells + TRAIL, ATPlite viability luminescence; inhibition (viability loss, TRAIL sensitization), % at 10 µM; hit rate 1% among 360,000; AID 624354;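 active = compounds causing at least 50% loss of cell viability in the single-dose screen, relative to plate controls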
PPC-1+TRAIL kill – kills PPC-1 cancer cells in the presence of TRAIL. cell killing (% activity), % at 4 µM or 5 µM. PPC-1 cells + TRAIL, ATPLite viability luminescence. hit rate 0.41% among 220,000;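 active = cell killing above 50% in the first pass at 4 µM, then a duplicate retest at 5 µM averaging 50% or more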;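 also: plate controls were cells with TRAIL plus DMSO for no effect and medium-only wells lacking cells for full effect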
The depositor's hits bear a star; nt = no result shown. Most compounds without a hit are left out; they make up all but 1.6% or so of the library.

SMILES	FLuc inh counter	FLuc act counter	TRAIL sens C8	PPC-1+TRAIL kill
CCc1ccc(-c2cc3c(=O)n(CC(=O)NCCCN4CCC(Cc5ccccc5)CC4)nc(C)n3n2)cc1	nt	nt	91*	nt
COc1ccc2nc(NC(=O)c3cnccn3)sc2c1	63*	0.4	53*	30
CCOc1ccc2nc(NC(=O)c3ccco3)sc2c1	nt	nt	60*	nt
CCCCc1ccc(NC(=O)c2cnccn2)cc1	76*	0.2	55*	21
COc1ccccc1NC(=O)C(C)N(C)Cc1ccc(Cl)s1 (configuration not stated)	nt	nt	3	nt
CC1=C(/C=C/C(C)=C/C=C/C(C)=C/C(=O)Nc2ccc(O)cc2)C(C)(C)CCC1	nt	nt	80*	nt
CS(=O)(=O)c1cccc(C(=O)OCC(=O)c2ccc3c(c2)OCCO3)c1	nt	nt	4	nt
COc1ccc(C(=O)COC(=O)c2cc(=O)[nH]c3ccccc23)c(OC)c1	nt	nt	-4	nt
O=C1/C(=C\c2cccc(O)c2O)SC(=S)N1Cc1ccccc1	nt	nt	52*	nt
COn1c(SCc2cccc(Cl)c2)nc2ccccc2c1=O	-6	1.1	56*	11
O=C(CCl)N(c1ccccc1)c1c[nH]c2ccccc12	-9	1.1	98*	11
CCCC(=O)N(Cc1cc(=O)[nH]c2ccccc12)c1ccc(C)cc1C	nt	nt	-16	nt
COc1ccc(C(=O)Nc2nnc(SCC(=O)Nc3ccc(NC(C)=O)cc3)s2)c(OC)c1	nt	nt	2	nt
N#CC1=C(N)N2C(=C(C#N)C1c1cccc(Br)c1)Nc1ccccc12 (configuration not stated)	-6	1.1	53*	28
Cc1[nH]c2ccccc2c1C(=O)CSC(=S)N1CCCCC1	55*	0.5	35	40
Cc1ccccc1-c1cc(-c2ccccc2O)on1	36	0.6	35	19
Nc1nonc1-c1nc2ccccc2n1Cc1ccc(F)cc1Cl	-1	1	20	20
O=C(NCCC1CCCCN1S(=O)(=O)c1ccc(F)cc1)C(=O)NCC1CCCO1 (configuration not stated)	nt	nt	-17	nt
CC(C)C(=O)Nc1ccc(NC(=O)c2ccccn2)cn1	67*	0.3	48*	20
O=C(/C=C/c1ccco1)Nc1cccnc1	33	0.7	15	10
CCn1c(C)cc(/C=C2/SC(=S)NC2=O)c1C	52*	0.5	-8	-7
CCCOCC(O)CCc1n[nH]c(=S)n1-c1ccccc1 (configuration not stated)	-4	1	1	7
C=CCOc1ccccc1CN(C(=O)CCl)c1ccc2c(c1)OCO2	nt	nt	96*	nt
CCN1C=C(C(C)=O)C(=O)CC1	nt	nt	-12	nt
O=C(/C=C/c1cccc(F)c1)OCC(=O)N1CCCc2ccccc21	nt	nt	-9	nt
SMILES	FLuc inh counter	FLuc act counter	TRAIL sens C8	PPC-1+TRAIL kill
O=C(NC(=S)Nc1nc2ccc(F)cc2s1)c1ccco1	86*	0.1	86*	40
Cc1ccc(-c2nc3ccccc3n2C)o1	68*	0.3	34	45
COc1ccc(Cl)cc1NC(=S)N1CCN(S(C)(=O)=O)CC1	nt	nt	1	19
CN(C)c1ccc(N=Nc2ccccc2C(=O)OCC(=O)N(C)C2CCCCC2)cc1	68*	0.3	5	27
CNC(=O)c1ccc(-c2ccc(OC)cc2)s1	61*	0.4	31	36
CN1CCN(NC(=O)CN2C(=O)S/C(=C\c3c(Cl)cccc3Cl)C2=O)CC1	4	1	-2	4
O=C1/C(=C/c2ccccc2)CN(C(=O)CCN2CCOCC2)C/C1=C\c1ccccc1	nt	nt	56*	nt
CCn1ccc(C(=O)Oc2ccc(Cl)cc2)n1	54*	0.5	-1	-2
COCc1cc(=O)[nH]c(/N=C(\N)Nc2cccc(Cl)c2)n1	-1	1	-10	-17
Cn1c(-c2ccc(Br)o2)nc2cc(Br)ccc21	64*	0.4	36	29
CCOC(=O)C1CCN(c2ncnc3c2oc2ccccc23)CC1	-1	1	14	-9
O=C(NCCC1=CCCCC1)c1coc(=O)c(Br)c1	-5	1	53*	10
CC(C)(C)c1ccc2c(c1)OC(C(=O)N/N=C\c1ccncc1)CO2 (configuration not stated)	nt	nt	-5	-5
CC1CCN(c2nc(-c3cccnc3)nc3scc(-c4ccccc4)c23)CC1	-9	1.1	12	6
O=C(Oc1c(CN2CCOCC2)cc(Cl)c2cccnc12)c1ccc(F)cc1	-5	1.1	55*	35
CN(C)C(=O)c1cccc(COc2ccc(N3C(N)=NC(N)=NC3(C)C)cc2Cl)c1	nt	nt	83*	nt
O=C(/C=C/Nc1ccccc1)c1ccccc1	92*	0.1	64*	23
COc1ccc(C(=O)Nc2nnc(SCC(=O)NCc3ccco3)s2)c(OC)c1	nt	nt	59*	nt
Cc1nc2cc(NC(=O)c3ccc(Br)s3)ccc2s1	nt	nt	63*	nt
O=[N+]([O-])c1cccc(NNS(=O)(=O)c2ccccc2F)c1	nt	nt	28	nt
CCS(=O)(=O)c1ncc(Cl)c(C(=O)Nc2ccc(S(=O)(=O)N(C)c3ccccc3)cc2)n1	nt	nt	98*	nt
O=C1NC[C@H](CCCCN2C[C@H](Cc3ccc(O)cc3)N(CCc3ccc(O)cc3)C(=O)C2=O)N(CCc2ccccc2)C1=O	nt	nt	1	nt
Cc1nn(-c2cccc(C(F)(F)F)c2)c(Cl)c1/C=N/Nc1cccc(C(=O)O)c1	7	0.9	-8	22
Cc1nc2c(-c3ccc(Cl)cc3)cnn2c(N)c1-c1ccc(F)cc1	nt	nt	33	nt
O=C(COC(=O)c1ccc[n+]([O-])c1)Nc1ccc(Cl)cc1[N+](=O)[O-]	nt	nt	-11	nt
SMILES	FLuc inh counter	FLuc act counter	TRAIL sens C8	PPC-1+TRAIL kill
O=[N+]([O-])/C=C/c1c(OCc2ccccc2)ccc2ccccc12	-4	1	60*	-17
C/C(=N\OC(=O)c1ccc(Cl)c(Cl)c1)c1sc(C)nc1C	4	1	-1	4
COc1cc(OC)cc(-c2noc(-c3csc([C@H]4C[C@H](O)[C@@H](CO)O4)n3)n2)c1	nt	nt	22	nt
O=C(Nc1ccccc1)c1nc[nH]c1C(=O)NCCCCNC(=O)c1[nH]cnc1C(=O)Nc1ccccc1	nt	nt	29	nt
COc1ccc2cc(C(=O)N/N=C/c3sc4ccccc4c3O)ccc2c1	72*	0.3	38	20
Cc1nn(-c2ccccc2)c(C)c1/C=N/NC(=O)c1cc(C(C)(C)C)[nH]n1	0	1	52*	24
COc1ccc(OC)c(CN2C(=O)c3ccccc3C2c2nnnn2C2CCCC2)c1 (configuration not stated)	nt	nt	10	nt
O=c1oc(-c2cccs2)nc2sc3c(c12)CCCCC3	67*	0.3	9	-8
O=C(N/N=C1\CCc2ccccc21)c1ccccc1Cl	26	0.7	10	22
O=C(Nc1cccc(Oc2ccc(C(=O)O)c(C(=O)O)c2)c1)c1ccc(-c2ccccc2)cc1	nt	nt	54*	25
NS(=O)(=O)c1ccc(NC(=O)c2ccc3c(c2)CCCC3)cc1	nt	nt	-19	nt
O=c1c2c(nc3cc(-c4cccc(F)c4)[nH]n13)CCC2	47	0.5	22	25
